MrgX1 PAM – positive allosteric modulators of MrgX1, primary screen, HEK293 cells, Fluo-4 calcium flux | Mas-related G-protein coupled receptor member X1 (Homo sapiens), Q96LB2 | actives 0.63% (n = 310,000) | FDSS; stronger effect = higher value | B-score at 10 µM;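 active = plate-corrected calcium response at least 3 library SD above typical, normal starting fluorescence, not activating the receptor alone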;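 also: compound read alongside a low EC10 to EC30 dose of BAM8-22 agonist; peak minus trough fluorescence over baseline measured at the second addition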
Target sequence (Q96LB2 whole entry, looked up): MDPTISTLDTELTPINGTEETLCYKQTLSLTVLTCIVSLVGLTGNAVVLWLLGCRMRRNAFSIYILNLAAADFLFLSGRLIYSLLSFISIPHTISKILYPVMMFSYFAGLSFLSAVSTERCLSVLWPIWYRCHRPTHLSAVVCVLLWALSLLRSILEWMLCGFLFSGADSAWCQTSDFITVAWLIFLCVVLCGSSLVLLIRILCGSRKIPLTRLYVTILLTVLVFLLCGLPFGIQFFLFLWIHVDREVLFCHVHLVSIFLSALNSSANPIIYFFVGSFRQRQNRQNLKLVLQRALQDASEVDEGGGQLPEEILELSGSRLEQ
MrgX1 ag – agonists of human MrgX1 receptor, primary screen, HEK293 cells, Fluo-4 calcium flux | Mas-related G-protein coupled receptor member X1 (Homo sapiens), Q96LB2 | Fluo-4 calcium fluorescence, agonist mode; stronger effect = higher value | B-score at 10 µM | actives 0.44% (n = 310,000) | AID 588627, 2011;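 active = calcium response B-score plate-corrected fluorescence ratio at least 3 library SD, with starting fluorescence B-score inside 5 SD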
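System: HEK293 cells stably expressing human MrgX1 receptor; Dosing: test compound in the initial addition of three; Schedule: overnight plating, then 30 min 37 °C plus 30 min room-temperature dye loading; Detection: kinetic calcium dye fluorescence, Fluo-4 NW; Controls: per-plate positive and negative controls for Z′ factor.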
RGS4 pot – RGS4 potentiators or activators, primary screen, cell-based, HEK293 M3R inducible RGS4, calcium flux | AID 463111, 2010 | actives 0.92% (n = 310,000) | carbachol calcium flux Fluo4; stronger effect = lower value | B-score at 10 µM;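 active = B-score of the integrated calcium signal more than 4 SD below the library mean, with starting fluorescence not abnormally high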;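 also: negative B-score means reduced calcium response which marks RGS4 activation or potentiation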
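Also added: carbachol at ECmax as muscarinic agonist stimulus; Assay system: HEK293 cells with stable M3R and inducible RGS4; Timing: overnight RGS4 induction, 30 min dye load 37 °C, 20 min compound RT; Measured by: Fluo4-AM (2 µM) calcium-flux fluorescence, kinetic read.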
MrgX1 antag – antagonists of human MrgX1 receptor, primary screen, HEK293 cells, Fluo-4 calcium flux; actives 1.3% (n = 310,000); BAM8-22 antagonism; stronger effect = lower value; B-score at 10 µM; AID 588676, 2011; Mas-related G-protein coupled receptor member X1 (Homo sapiens), Q96LB2;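 active = calcium-response B-score plate-corrected more than 3 library SD below zero, starting fluorescence within 5 deviations, no agonist response on first addition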;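 also: peak minus trough fluorescence over baseline after final BAM8-22 challenge near maximal dose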
RGS4 block – RGS4 inhibitors, primary screen, cell-based, HEK293 M3R inducible RGS4, calcium flux | Fluo-4 calcium flux; stronger effect = higher value; triggered by carbachol at its EC20 | B-score at 10 µM | actives 0.45% (n = 310,000);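 active = B-score, a plate-corrected calcium signal, over three deviations above library mean, with baseline fluorescence within five deviations of library mean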;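 also: RGS4 expression induced by doxycycline in cells with stable M3 receptor; B-score is computed from the integrated fluorescence ratio over baseline after carbachol; higher B-score means a larger calcium signal and so more RGS4 inhibition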
Numbers without * were called inactive; i = inactive; . = no result given. Sampled rows, rich in hits. Any-hit rate of the full collection: about 3.5%.

SMILES	MrgX1 PAM	MrgX1 ag	RGS4 pot	MrgX1 antag	RGS4 block
COc1ccc(NC(=O)c2nc(C)c(C3(C)CC(c4ccccc4)=NO3)s2)cc1 (configuration not stated)	i	i	i	i	i
CCC1CCc2c([nH]c3ccccc3c2=O)O1 (configuration not stated)	i	i	i	i	i
O=C1CC(=Nc2ccccc2)NN1c1ccccc1	7.4*	i	i	i	i
Cc1cc(=O)oc2cc(OCC(=O)N(C)C3CCS(=O)(=O)C3)c(Cl)cc12 (configuration not stated)	i	i	i	i	i
O=C(NCc1nnc(SCC(=O)N2CCCC2)o1)c1c(F)cccc1F	i	i	i	i	i
N#CC1=C(N)SC(N)=C(C#N)C1c1ccoc1	i	37*	i	i	i
Cc1ccc(S(=O)(=O)N(C)Cc2ccc(-c3nnc4n3CCC4)cc2)cc1	i	i	i	i	i
Cn1cccc1-c1cc(C(=O)N/N=C/C=C/c2ccccc2)[nH]n1	i	i	i	-5.8*	i
O=C(Cn1c(-c2ccccc2)c[n+]2ccsc12)c1ccc(Br)cc1	i	i	-8.1*	i	i
Cc1nn(-c2ccccc2)c(C)c1/C=N/NC(=O)c1cc(-c2ccc(Cl)s2)[nH]n1	i	i	-7.8*	i	i
Cc1ccc(-c2cc(Cc3ccc(F)cc3)c(=O)[nH]n2)cc1	i	i	i	i	i
COc1cc(C)c(Cc2cnc(N)nc2N)cc1OC	i	i	i	i	i
O=C(Nc1cccc(C(F)(F)F)c1)c1ccc2nc(-c3ccco3)c(-c3ccco3)nc2c1	i	i	i	-5.6*	i
O=C(NCc1cccnc1)c1ccc(COc2ccccc2Br)cc1	i	i	i	i	i
O=C(Cc1ccc(Cl)cc1)Nc1ccc(C(=O)N2CCOCC2)cc1	i	i	i	i	i
N#C/C(=C\c1ccc(Sc2nc3ccccc3[nH]2)o1)c1ccccc1	i	i	i	-4.8*	i
O=c1/c(=C\c2cc([N+](=O)[O-])cc([N+](=O)[O-])c2O)sc2nc3ccccc3n12	i	29*	.	i	.
COc1cc(/C(C)=C/c2ccccc2)c2c(c1)oc1ccccc12	9*	i	i	i	i
O=C(NC1CCCCC1)C(c1ccccn1)N(C(=O)Cc1cccs1)c1ccc(Cl)cc1 (configuration not stated)	i	37*	i	i	i
O=C(CSCc1ccco1)c1ccc(Cl)s1	i	i	i	i	i
COc1ccc(-c2csc(N(Cc3ccco3)C(=O)c3cccs3)n2)cc1	i	i	i	-4.8*	i
CCOC(=O)c1sc(NC(=O)CSc2nnnn2-c2ccccc2)nc1C	i	i	i	i	i
CC/C(=N/Nc1ccc(Cl)cc1)c1cnnc(SC)n1	i	i	i	i	i
O=C(CCl)c1cc2c3c(c1)CC(=O)N3CCC2	i	27*	i	i	17*
Cc1ccc(C(=O)N(c2ccccc2)C2CC(C)N(C(=O)c3ccco3)c3ccccc32)cc1 (configuration not stated)	17*	i	i	i	i
O=C(NC(=S)Nc1ccccc1N1CCOCC1)c1ccccc1F	i	i	i	i	i
Cc1cc(/C=N/n2cnnc2)c(C)n1-c1ccc(OCc2ccc(Cl)cc2Cl)cc1	i	i	-8.3*	i	i
C/C(=N/OC(=O)c1c(-c2ccccc2Cl)noc1C)c1cnccn1	i	i	-9.8*	i	i
COc1ccc(N/C=C\C(=O)c2ccc(C)cc2)cc1OC	i	i	i	i	i

Bioassay records: PubChem, Johns Hopkins Ion Channel Center
